Test results: ChEMBL document CHEMBL1153326, “Benzo(h)quinoline derivatives as G-quadruplex binding agents” (Bioorg Med Chem Lett, 2009)

What was measured:
Assay type in all cases: nucleic-acid assay
Nucleic Acid [1] = assay: Binding affinity to DNA G-quadruplex
Nucleic Acid [2] = assay: Binding affinity to human telomeric DNA G-quadruplex assessed as change in melting temperature at 0.5 uM by fluorescein-rhodamine based FRET assay
Method in brief: (§1)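 Human telomeric-repeat G-quadruplex oligo carrying a 5'/3' fluorescein–rhodamine FRET pair. Compound at 0.5 µM with the oligo at half that concentration, in 10 mM cacodylate, 100 mM NaCl, pH 7.4. Heated from 20 to 80 °C at 1 °C/min with a 2 min equilibration at each step. Emission read at 518 nm; Tm taken from the melting curve, ΔTm against no compound.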

Nucleic Acid [3] = assay: Displacement of thiazole orange from synthetic oligo 22G DNA G-quadruplex by fluorescence displacement assay
Method in brief: (§2)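 Compound titrated into 0.25 µM oligonucleotide (22G quadruplex or 17 bp duplex) with thiazole orange in 10 mM cacodylate, pH 7.4, plus 100 mM KCl. Full fluorescence spectrum recorded after each addition and peak area plotted against compound concentration. Concentration cutting the area by 50% taken as IC50; binding constant calculated from a simple competitive binding model.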

Nucleic Acid [4] = assay: Selectivity for synthetic oligo 22G DNA G-quadruplex over synthetic oligo 17bp DNA duplex
Method in brief: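 Ratio of the thiazole-orange displacement binding constant for the 22G quadruplex to that for the 17 bp duplex. Both constants come from titrating compound into 0.25 µM oligo with dye in 10 mM cacodylate, pH 7.4, 100 mM KCl, taking the 50% loss of peak area as IC50, and applying a competitive binding model.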

Nucleic Acid [5] = assay: Displacement of thiazole orange from synthetic oligo 17bp DNA duplex by fluorescence displacement assay; method in brief: as §2
Nucleic Acid [6] = assay: Binding affinity to human telomeric DNA G-quadruplex assessed as melting temperature at 0.5 uM by fluorescein-rhodamine based FRET assay; method in brief: as §1
Nucleic Acid [7] = assay: Binding affinity to human telomeric DNA assessed as equilibrium binding constant by SPR
Method in brief: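 SPR steady-state analysis against human telomeric quadruplex and duplex DNA, with multiple injections over a range of drug concentrations. Binding constants derived from the relative instrument response.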

Kapp (Nucleic Acid [1]) [×10⁴ /M]	ΔTm (Nucleic Acid [2]) [°C]	K (Nucleic Acid [3]) [×10⁵ /M]	Ratio (Nucleic Acid [4])	K (Nucleic Acid [5]) [×10⁵ /M]	Tm (Nucleic Acid [6]) [°C]	K (Nucleic Acid [7]) [×10⁵ /M]	Structure (SMILES)
	0.69	0.42	0.84	0.5	51.9		O=C(Nc1ccncc1)c1cc(=O)c2ccc3ccccc3c2[nH]1
	0.19	0.53	0.71	0.74	51.4		CN(C)c1ccc(NC(=O)c2c[nH]c3c(ccc4ccccc43)c2=O)cc1
	5.29	1.4	0.51	2.5	56.5		O=C(Nc1ccncc1)c1c[nH]c2c(ccc3ccccc32)c1=O
	0.41	3.9	7.4	0.53	51.6	0.3	CN(C)c1ccc(NC(=O)c2cc(=O)c3ccc4ccccc4c3[nH]2)cc1

Second part, the compound before the results:

Structure (SMILES)	Kapp (Nucleic Acid [1]) [×10⁴ /M]	ΔTm (Nucleic Acid [2]) [°C]	K (Nucleic Acid [3]) [×10⁵ /M]	Ratio (Nucleic Acid [4])	K (Nucleic Acid [5]) [×10⁵ /M]	Tm (Nucleic Acid [6]) [°C]	K (Nucleic Acid [7]) [×10⁵ /M]
CN(C)CCCNC(=O)c1cc2[nH]c3c(cnc4ccc([N+](=O)[O-])cc43)c(=O)c2n1C	2.7						
O=C(Nc1ccccc1)c1c[nH]c2c(ccc3ccccc32)c1=O		1.05	1.4	0.22	6	52.3	
O=C(NCCN1CCCCC1)c1cc(=O)c2ccc3ccccc3c2[nH]1		1	0.05	0.05	1.1	52.2	
O=C(NCCN1CCCCC1)c1c[nH]c2c(ccc3ccccc32)c1=O		5.17	2.5	10.4	0.24	56.4	
O=C(NCCN1CCCC1)c1cc(=O)c2ccc3ccccc3c2[nH]1		1.35	0.23	0.55	0.41	52.6	
O=C(NCCN1CCNCC1)c1cc(=O)c2ccc3ccccc3c2[nH]1		1.27	0.53	0.21	2.5	52.5	
O=C(NCCN1CCNCC1)c1c[nH]c2c(ccc3ccccc32)c1=O		1.19	0.3	0.4	0.75	52.4	
CN1CCN(CCNC(=O)c2c[nH]c3c(ccc4ccccc43)c2=O)CC1		3.69	0.19	0.37	0.5	54.9	0.5
O=C(NCCN1CCCC1)c1c[nH]c2c(ccc3ccccc32)c1=O		4.36	0.53	2.5	0.21	56	0.4
